OXTR ag: human OXTR agonism; P30559; CHO-OTR cells, Fluo-8 calcium fluorescence; normalized: DMSO 0%, oxytocin 100%; activation, % at 3 µM; hit rate 0.32% among 320,000; AID 2435;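 active = activation above the mean of all tested compounds plus 3 SD, cutoff set per screening run, cut at about 20% in these data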;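 also: peak over basal fluorescence ratio from a 100 s FLIPR kinetic read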
Target sequence (P30559 whole entry, looked up): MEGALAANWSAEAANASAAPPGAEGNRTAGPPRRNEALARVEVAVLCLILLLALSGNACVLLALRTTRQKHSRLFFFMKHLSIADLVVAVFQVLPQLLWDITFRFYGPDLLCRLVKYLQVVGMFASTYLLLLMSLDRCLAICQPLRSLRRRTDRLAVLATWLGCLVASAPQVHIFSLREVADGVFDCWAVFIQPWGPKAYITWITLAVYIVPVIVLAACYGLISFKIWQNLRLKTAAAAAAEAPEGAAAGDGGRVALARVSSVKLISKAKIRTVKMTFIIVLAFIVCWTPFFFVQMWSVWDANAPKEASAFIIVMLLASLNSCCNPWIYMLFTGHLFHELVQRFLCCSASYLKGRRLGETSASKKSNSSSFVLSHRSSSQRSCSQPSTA
CRFBP-R2 agonist: agonists of human CRF-binding protein/CRF-R2 receptor complex; hit rate 0.46% among 350,000; HEK293 CRF-R2/CRF-BP, calcium dye fluorescence (FLIPR); percent of saturating CRF peptide response; AID 588473; activation, % at 13.2 µM;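 active = activation of at least 50%, plus an integration ratio under a set limit after plate pattern correction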
V1aR counter: counter-screen for oxytocin receptor agonists: human V1a receptor agonists; P37288; CHO-V1R cells, Fluo-8 calcium fluorescence, agonist mode; 0% DMSO, 100% 3 nM vasopressin; activation, % at 3 µM; hit rate 0.25% among 320,000; AID 2797;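 active = activation above the mean activation of all tested compounds plus 3 SD, per screening run, cut at about 20% in these data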;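 also: signal is peak over basal fluorescence ratio across a 100 second FLIPR read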
TRPML3 ag: agonists of human TRPML3 channel. Q8TDD5. HEK293 TRPML3-YFP, Fluo-8 calcium fluorescence; 100% = the carbachol control signal. activation, % at 3 µM. hit rate 0.29% among 220,000. AID 1448;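 active = activation above its plate's cutoff, the mean activation of the plate's test wells plus 3 SD, cut at about 12% in these data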
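Test system: TRPML3-YFP stable HEK293 cells. Doses: single point at 3 µM. Incubation: dye loading 1 h 37 °C then 30 min ambient, 125 s read. Signal: Fluo-8 calcium dye fluorescence, ex 470-495, em 515-575 nm. Measure: percent activation from peak-to-basal fluorescence ratio, scaled between DMSO and carbachol.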
OXTR potentiator: potentiators of human oxytocin receptor. CHO-OTR cells, Fluo-8 calcium fluorescence, potentiator mode; 0% = oxytocin EC15, 100% = EC100. AID 2445. activation, % at 3 µM. hit rate 0.061% among 320,000;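 active = activation above that plate's cutoff, the mean activation of tested compounds plus 3 SD, cut at about 6.6% in these data, passing the limit was not always enough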
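Material: CHO-OTR cells, human receptor; compound dosing: single dose, 3.0 µM nominal final compound concentration; schedule: 6 min compound pre-incubation at room temperature, 100 s kinetic read; measured by: kinetic Fluo-8 calcium fluorescence; read-out basis: % activation vs EC15 and EC100 oxytocin; controls: EC15 oxytocin alone as 0%, 75 nM oxytocin as 100%; replicates: singlicate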
TRPN1 ag: agonists of zebrafish TRPN1 channel; AID 1424; HEK293 zebrafish TRPN1-YFP, Fluo-8 calcium fluorescence; 100% = response to 87 µM carbachol; hit rate 0.18% among 220,000; activation, % at 3 µM;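 active = activation above its plate's cutoff, the mean activation of test wells on that plate plus 3 SD, cut at about 19% in these data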
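Assay system: Zebrafish TRPN1-YFP in HEK293 cells | Incubation: Dye loading 1 h at 37 °C, then 30 min room temperature | Measured by: Kinetic Fluo-8 fluorescence, ex 470-495, em 515-575 nm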
OXTR ag confirm: human OXTR agonism, confirmation; shares compounds with OXTR ag; CHO-OTR cells, Fluo-8 calcium fluorescence, agonist; activation, % at 3 µM; hit rate 20% among 390; AID 434963;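 active = mean activation above about 20% derived from the earlier single-dose screen, limit read from the data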;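 also: peak over minimum fluorescence ratio per well during a 100 second FLIPR read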
V1aR counter 3x: activates V1a receptor in oxytocin agonist counter-screen; shares compounds with OXTR ag; CHO-V1R cells, Fluo-8 calcium fluorescence; activation, % at 3 µM; hit rate 10% among 390; AID 434991;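 active = mean activation over triplicate exceeds the hit threshold set in the earlier primary screen, cut at about 20% in these data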;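 also: peak over basal fluorescence ratio within a 100 second read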
OXTR pot cf: human OXTR potentiation, confirmation; shares compounds with OXTR potentiator; 180 tested, under 10 active; activation, % at 3 µM; AID 434985; CHO-OTR cells, Fluo-8 calcium fluorescence; scaled from low-dose to maximal oxytocin;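 active = mean percent activation over triplicates above a cutoff set from solvent-only control plates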;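 also: compounds tested in the presence of an EC15 dose of oxytocin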
Numbers stand for hits; - = inactive; . = no result given. A selection: hits, their analogues and other compounds. The true share with any hit is near 0.83%.

SMILES	OXTR ag	CRFBP-R2 agonist	V1aR counter	TRPML3 ag	OXTR potentiator	TRPN1 ag	OXTR pot cf	others
COc1ccc(-c2ccc3c(N)c(C(=O)c4ccc(OC)c(OC)c4)sc3n2)cc1	-	-	-	-	-	-	.
CCOc1ccccc1NC(=O)c1cccc(NC(=O)CC(c2ccccc2)c2ccccc2)c1	-	-	-	-	26.4	-	9.7
COc1ccc(C2=NO[C@@H]3C(=O)N(C4CCCCC4)C(=O)[C@H]23)cc1OC	21	-	-	-	-	-	.	OXTR ag confirm=-;V1aR counter 3x=-
O=C(COC(=O)c1cccnc1Cl)NC(=O)c1ccc(OC(F)F)cc1	-	-	-	.	-	.	.
CCC(C)N1C(=O)/C(=C/c2c(NCCCOC(C)C)nc3c(C)cccn3c2=O)SC1=S (configuration not stated)	21	59	-	-	-	-	.	OXTR ag confirm=37;V1aR counter 3x=85
CSc1nnc(SCC(=O)Nc2ccc3[nH]c(=O)[nH]c3c2)s1	-	-	-	.	-	.	.
CC1CCc2nn(CC(=O)NCc3ccco3)cc2C1 (configuration not stated)	-	-	-	-	12.6	-	-
O=C(OCCN1C(=O)c2ccccc2C1=O)c1cc(S(=O)(=O)N2CCOCC2)ccc1F	-	-	-	-	-	-	.
C(=NN=C(NN=Cc1cccs1)NN=Cc1cccs1)c1cccs1	.	-	.	.	.	.	.
CN(Cc1ccccc1Cl)C(=O)CNC(=O)C12CC3CC(CC(C3)C1)C2	-	-	-	.	-	.	.
Cc1ccc(S(=O)(=O)NCc2ccccc2)cc1C(=O)N1CCN(S(=O)(=O)c2ccccc2F)CC1	.	-	.	.	.	.	.
O=[N+]([O-])c1ccc(NC(=S)NCc2ccc(F)cc2)cc1	22	-	-	.	-	.	.	OXTR ag confirm=-;V1aR counter 3x=-
CC(=O)N1CCN(S(=O)(=O)c2cccc(C(=O)OCN3C(=O)c4ccccc4C3=O)c2)CC1	-	-	-	.	11.1	.	-
Nc1ccc2nc(CCc3ccccc3)[nH]c2c1	-	-	-	-	-	-	.
CN(c1ccc(C(=O)N2CCCCC2)cc1)S(=O)(=O)c1ccccc1	21	-	-	-	-	-	.	OXTR ag confirm=-;V1aR counter 3x=-
C(=Cc1c[nH]c2ccccc12)c1nccc2ccccc12	.	-	.	.	.	.	.
COC(=O)/C(C#N)=C/c1c[nH]c2ccccc12	-	-	-	-	-	-	.
CCOC(=O)c1c(CN2CCC(C)CC2)oc2ccc(OC)cc12	-	-	-	-	11.9	-	-
CCc1ccc(CN2CCCC(C(=O)Nc3ccccc3-c3ccc(OC)cc3)C2)o1 (configuration not stated)	-	-	-	.	-	.	.
O=c1oc2ccccc2cc1-c1nc2c(s1)CCc1ccccc1-2	-	-	-	-	-	-	.
CC1CCN(S(=O)(=O)c2cc(Cl)ccc2Br)CC1	-	-	-	-	-	-	.
O=C1NC[C@@H](Cc2cccc3ccccc23)N(CC2(c3ccccc3)CC2)C1=O	23	-	-	.	-	.	.	OXTR ag confirm=-;V1aR counter 3x=-
Cc1[nH]c2ccccc2c1/C=N/Nc1ccc([N+](=O)[O-])cc1	21	121	-	-	-	-	.	OXTR ag confirm=25;V1aR counter 3x=35
O=C(NNC(=O)c1ccc(-c2ccccc2)cc1)c1ccccc1	-	-	-	-	12.2	-	-
COC(=O)C1CC(Cl)CN1c1ncc(C(F)(F)F)cc1Cl (configuration not stated)	-	-	-	-	16.1	-	-
SMILES	OXTR ag	CRFBP-R2 agonist	V1aR counter	TRPML3 ag	OXTR potentiator	TRPN1 ag	OXTR pot cf	others
CCOC(=O)C1CCCN(C(=O)CCCn2c(=O)c3cccn3c3cccnc32)C1 (configuration not stated)	-	-	-	.	-	.	.
Cc1c(Cl)c([N+](=O)[O-])nn1CC(=O)NCc1ccc(Cl)cc1	-	-	-	.	-	.	.
O=c1cc(-c2ccccc2)oc2cc(O)ccc12	.	-	.	.	.	.	.
Cc1ccc(Oc2ccc(S(=O)(=O)Nc3ccc(C(=O)O)cc3)cc2)cc1	-	-	-	.	-	.	.
CCOC(=O)c1ccc(S(=O)(=O)N2CCNCC2)cc1	-	-	-	-	12.9	-	-
O=C(Nn1c(C2CCC2)nc2ccccc2c1=O)C1CCC1	-	-	-	-	12.5	-	-
CC1CC(C)(C)NC2(CCCC2)N1 (configuration not stated)	.	-	.	.	.	.	.
O=C(CCNC(=O)c1ccc(Br)cc1)NCc1cccnc1	-	-	-	.	-	.	.
CC(C)(C)NC(=O)c1cc(C(C)(C)C)c(O)c(C(C)(C)C)c1	-	-	-	-	10.4	-	-
CCSc1nsc(NC(=O)Nc2ccccc2F)n1	-	-	-	.	-	.	.
CCC(=O)NC(=S)NNC(=O)c1ccc(OC)cc1	-	-	-	-	-	-	.
Cc1ccc([N+](=O)[O-])cc1S(=O)(=O)Nc1cccc(S(=O)(=O)Nc2ccccc2C(=O)O)c1	-	-	-	.	-	.	.
CCOc1ccccc1Oc1c(C)oc2cc(OC(=O)c3ccco3)ccc2c1=O	-	-	-	-	13.2	-	-
CCCN(CCC)CCNC(=O)CCC(=O)Nc1ccc2nc(N3CCN(C)CC3)cc(C)c2c1	-	-	-	-	12.3	-	-
Cc1noc(/C=C/Nc2ccc(F)cc2F)c1[N+](=O)[O-]	-	-	-	-	-	-	.
CN(Cc1nc2ccccc2c(=O)[nH]1)C(=O)c1ccc(S(=O)(=O)N2CCCC2)cc1	-	-	-	.	12.9	.	-
COC(=O)c1cc(S(=O)(=O)N2CCCCC2C)c[nH]1 (configuration not stated)	-	-	-	.	11.0	.	-
CCOC(=O)c1c(-c2cc(OC)c(OC)c(OC)c2)csc1N	.	-	.	.	.	.	.
Cc1nnc(NC(=O)c2cc(-c3ccncc3)nc3c(C)cccc23)s1	-	-	-	.	14.8	.	-
Cn1c(=O)c2c(nc(Br)n2CC(=O)C23CC4CC(CC(C4)C2)C3)n(C)c1=O	-	-	-	-	10.3	-	-
Cc1cccc(C)c1NC(=O)C(C)NCc1cccs1 (configuration not stated)	.	-	.	.	.	.	.
O=C1c2ccc(-c3ccc(Cl)c(C(F)(F)F)c3)cc2S(=O)(=O)c2cccc(C(=O)N3CCN(c4ccc(Cl)cn4)CC3)c21	-	-	-	.	-	.	.
CNC(=O)c1[nH]cnc1C(=O)Nc1cccc(OC)c1	32	-	-	-	-	-	.	OXTR ag confirm=-;V1aR counter 3x=-
CCN(CC)c1ccc(/C=N/NC(=O)c2cc(C)nc3ccccc23)cc1	-	-	-	-	-	-	.
